Results of several laboratories.
Compare with care: the assays were run in different laboratories.
Target: Tyrosine-protein kinase BTK (BTK, Homo sapiens, UniProt Q06187)

CO[C@@H](C)c1c(Nc2ccc([C@H](N(C)C(=O)C3CCS(=O)(=O)CC3)C(F)(F)F)cc2)cnc2cc(Cl)nn12  remaining binding (cell-free assay; competition with immobilised ligand; 1 µM): 100%
O=C(c1ccc(Nc2ncc(Cl)c(-c3cc4ccccc4s3)n2)cc1)N1CCC(N2CCCC2)CC1  remaining binding (binding; competition with immobilised ligand; 1 µM): 63%
F[C@@H]1CCN(c2nccc(-c3cnn4ncccc34)n2)C1  remaining binding (binding; 1 µM): 100%
COc1cnc(Nc2cccc(S(N)(=O)=O)c2)nc1N1CCN(c2ccccc2)C(=O)C1  remaining binding (binding; competition with immobilised ligand; 1 µM): 81%
O=C(NCCCN1CCOCC1)c1ccc(Nc2ncc(Cl)c(-c3ccc(Cl)s3)n2)cc1  remaining binding (binding; competition with immobilised ligand; 1 µM): 100%
Cn1cc(Cl)c2c(Oc3c(F)cc(Nc4cc(Cl)nc(N)n4)cc3F)ccnc21  remaining binding (cell-free assay; competition with immobilised ligand; 0.1 µM): 84%
COc1ccnn2ncc(-c3ccnc(N(C)C)n3)c12  remaining binding (binding; 1 µM): 94%
c1cncc(-c2cccc(Nc3nccc(NC4CCCCC4)n3)c2)c1  remaining binding (binding; competition with immobilised ligand; 10 µM): 36%
O=C1CCc2cc(Nc3cc(OC4CCOCC4)c([N+](=O)[O-])cc3Cl)ccc2N1  remaining binding (cell-free assay; competition with immobilised ligand; 1 µM): 100%
Cc1ccc(-n2nc(C(C)(C)C)cc2NC(=O)Nc2ccc(-n3c(N)c(C(N)=O)c4nc5ccccc5nc43)cc2)cc1  remaining binding (cell-free assay; competition with immobilised ligand; 1 µM): 0.95%
O=C(N1CCS(=O)(=O)CC1)N1C[C@H](c2ccc(OC(F)(F)F)cc2)C[C@H](c2nc(C3CC3)no2)C1  remaining binding (cell-free assay; competition with immobilised ligand; 1 µM): 100%
C[C@@H]1CCN(c2nccc(-c3cnn4ncccc34)n2)C1  remaining binding (binding; 1 µM): 90%
CC(=O)Nc1c(C(C)=O)c(=O)n(C)c2nc(-c3ccc(Cl)cc3Cl)c(-c3ccc(Cl)cc3)cc12  remaining binding (cell-free assay; competition with immobilised ligand; 1 µM): 88%
CN(C)c1ncc(F)c(-c2cnn3ncccc23)n1  remaining binding (binding; 1 µM): 75%
O=C(Nc1c[nH]nc1C(=O)NC1CCNCC1)c1cc(F)cc(F)c1  remaining binding (binding; competition with immobilised ligand; 1 µM): 100%
COc1ncc2cc3ccccc3nc2c1C#N  remaining binding (cell-free assay; competition with immobilised ligand; 5 µM): 100%
O=C(NCCCN1CCOCC1)c1ccc(Nc2nccc(-c3cc4ccccc4s3)n2)cc1  remaining binding (binding; competition with immobilised ligand; 1 µM): 77%
CC(C)(C)c1ccc(-c2nc(CBr)nn2-c2cccc(O)c2)cc1  remaining binding (cell-free assay; competition with immobilised ligand; 10 µM): 83%
C[C@@H]1CN(c2ccc3ncc(-c4ccc5[nH]nc(C6CC6)c5c4)n3n2)C[C@H](C)O1  remaining binding (binding; competition with immobilised ligand; 0.5 µM): 89%
CN(C)c1nccc(-c2cnc3ncccn23)n1  remaining binding (binding; 1 µM): 68%
O=C(Nc1cccnn1)N1CCC(=Cc2cccc(Oc3ccc(C(F)(F)F)cn3)c2)CC1  remaining binding (cell-free assay; competition with immobilised ligand; 1 µM): 100%
c1cnn2ncc(-c3ccnc(N4CCC45COC5)n3)c2c1  remaining binding (binding; 1 µM): 89%
CNC(=O)[C@@H]1CC[C@@H](n2c(-c3ccc4cnccc4c3)nc3ccc(C(=O)NCc4cccc(C(N)=O)c4)cc32)C1  remaining binding (binding; competition with immobilised ligand; 1 µM): 96%
Nc1c(C(=O)NCc2ccc(C(=O)NCCCC3CCCCC3)cc2)cnn1-c1ccccc1  remaining binding (cell-free assay; competition with immobilised ligand; 0.1 µM): 100%
